The values below come from ChEMBL document CHEMBL4028863, “Exploring Heme and Hemoglobin Binding Regions of Plasmodium Heme Detoxification Protein for New Antimalarial Discovery” (J Med Chem, 2017).

Data set [1] in a line: Stability of the compound under freezing condition. Type of data set: physicochemical.
Data set [2] concerns Plasmodium falciparum. Description: Growth inhibition of late ring stage Plasmodium falciparum 3D7 infected in RBC after 60 hrs by e thidium bromidestaining based flow cytometric analysis. Type of data set: functional. An outline of the steps:
(§1)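 P. falciparum 3D7 cultures synchronized with 5% sorbitol; assay set at late ring stage, 2% hematocrit, 1% parasitemia. Compounds added at 50 and 100 μM (screen) or 5−100 μM (dose series). Parasitemia read by flow cytometry after 60 h (methods: 48 h into next cycle): ethidium bromide 10 μg/mL, 20 min, 37 °C; FL2-positive fraction of 100000 cells, uninfected RBCs as control. Triplicates.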
In general terms: Flow cytometry measures light scatter and fluorescence of single cells or particles in a stream.

For data set [3], the system named is Plasmodium falciparum. As to the kind of experiment: Antiparasitic activity against late ring stage Plasmodium falciparum 3D7 infected in RBC at 50 to 100 uM after 60 hrs by ethidium bromide staining based flow cytometric analysis. Type of data set: functional. The essentials: as §1
Data set [4] has as its system Heme. Description: Binding affinity to heme (unknown origin) assessed as reduction in heme to hemozoin conversion by Plasmodium falciparum HDP. The essentials:
(§2)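 Heme-to-hemozoin conversion: heme (10 mM DMSO stock) at 300 μM with 0.5 μM recombinant PfHDP in 500 mM sodium acetate pH 5.2, 4 h at 37 °C. Stopped with SDS. Pellet washed in 2.5% SDS and in 50 mM bicarbonate pH 9.1 to strip free heme. Hemozoin dissolved in 0.1N NaOH/2.5% SDS, read at 405 nm. Triplicates.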

The subject of data set [5] is Heme. As to the kind of experiment: Binding affinity to heme (unknown origin) assessed as reduction in heme to hemozoin conversion by Plasmodium falciparum HDP at 100 uM relative to control. Set-up: scale not given: the % may be the effect or the level left. The essentials: as §2
Data set [6] concerns Heme. Description: Binding affinity to heme (unknown origin) at 20 uM by SORET assay. The essentials:
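Soret titration: 20 μM peptide in 100 mM sodium acetate pH 5.2; heme added in 3 μM increments. Spectrum recorded after each addition; change in absorbance at 400 nm plotted against heme concentration. Alanine-substituted peptide served as control.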

The test system of data set [7] is Plasmodium falciparum. As to the kind of experiment: Antiplasmodial activity against late trophozoite stage of Plasmodium falciparum 3D7 infected in RBC assessed as gross deformaties in food vacuole at 50 to 100 uM after 12 hrs by giemsa staining based microscopic analysis. The class given is functional. The essentials: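 Sorbitol-synchronized 3D7 late-ring cultures at 2% hematocrit and 1% parasitemia were given peptide at 50−100 μM. After 12 h, at the late trophozoite stage, Giemsa-stained smears were examined by microscopy for food vacuole morphology.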

Data set [8] in a line: Inhibition of wild type Plasmodium falciparum HDP binding to hemoglobin at 0.5 to 100 uM preincubated for 30 min followed by HDP addition measured after 1 hr by ELISA. An outline of the steps: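 ELISA competition: 400 ng hemoglobin preincubated with varying peptide concentrations for 30 min at 37 °C, then added to wells coated overnight at 4 °C with 200 ng recombinant PfHDP and blocked with 3% BSA. Detection with anti-Hb (1:500), then HRP anti-rabbit (1:5000) for 1 h, OPD substrate, absorbance 490 nm. Control peptide included.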

The target in another data set is T1, Heme ligase (Plasmodium falciparum (isolate 3D7), UniProt Q8IL04).
T1 sequence (Q8IL04 whole entry): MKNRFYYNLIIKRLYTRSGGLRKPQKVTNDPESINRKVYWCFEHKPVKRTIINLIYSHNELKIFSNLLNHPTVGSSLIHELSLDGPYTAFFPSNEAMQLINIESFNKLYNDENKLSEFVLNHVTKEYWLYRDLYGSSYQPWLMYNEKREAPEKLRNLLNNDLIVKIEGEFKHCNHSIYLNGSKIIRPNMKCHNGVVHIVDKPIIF
As to the kind of experiment: Binding affinity to Plasmodium falciparum 3D7 HDP assessed as equilibrium dissociation constant by SPR assay. The essentials: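 Recombinant Pf HDP immobilised (>9500 RU) on a CM5 chip from 10 mM sodium acetate pH 4.0, then ethanolamine-blocked. Ligand was diluted from a 10 mM DMSO stock to 200 μM (2% DMSO), and a concentration series was made in PBS pH 7.4 running buffer with 2% DMSO and 0.05% P20. Eight-point DMSO solvent correction, glycine pH 2.5 regeneration, 25 °C, kinetic fit.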
On the technique in general: SPR reads the build-up and loss of mass on a sensor chip optically.

For data set [9], the target named is T2, Heme ligase (Plasmodium falciparum (isolate 3D7)) (UniProt Q8IL04).
T2 sequence (whole entry): T1 sequence (Q8IL04 whole entry)

The target of data set [10] is T2, Heme ligase (Plasmodium falciparum (isolate 3D7)). As to conditions: Plasmodium falciparum 3D7; 50 uM.

Active and inactive are the calls of the source. The rule behind the calls is not given here.

Consider `O=C(c1cccs1)c1nn(-c2ccccc2)c2nc(=O)cc(-c3ccccc3)n12`, for which the Stability result in data set [1] is on record as “Unstable”. For the same compound, the “growth inhibition (GI)” value with Plasmodium falciparum [2] is “Dose-dependent effect”. Besides, the result in the data set with Plasmodium falciparum [3] was Active.
Regarding `Cc1ccc(Oc2ncccc2NC(=O)c2ccc3c(c2)OCCCO3)c2c1CCC2`, the Stability entry in [1] is on record as “Unstable”. The “growth inhibition (GI)” value in the data set on Plasmodium falciparum [2] was “Dose-dependent effect”. In addition, the outcome in the data set with Plasmodium falciparum [3] was Active.
For `COc1ccc(Oc2ccc(C(F)(F)F)cc2NS(=O)(=O)c2cccc3nonc23)cc1`, in the data set on Plasmodium falciparum [3], the result was Active.
Consider `N#Cc1cc(Cc2ccc3c(ccc4ccccc43)c2C#N)cc2c1ccc1ccccc12`, for which the result in the data set with Plasmodium falciparum [3] was Active.
On to H-GEFKHCNHSIYLNG-OH, for which the Activity entry with Heme [4] was “Dose-dependent effect”; in the data set with Heme [5], above 75%. Also, the result with Heme [6] was Active.
As for `O=C(CCn1c(=O)oc2ccccc21)Nc1cc(C(F)(F)F)cc(C(F)(F)F)c1`, in the data set with Plasmodium falciparum [3], the result was Active.
Still for that read-out and setting: under `O=c1oc2ccccc2c2c1C(c1cccc([N+](=O)[O-])c1)c1c(c3ccccc3oc1=O)O2` stands “Active”.
With `Cc1ccc(-n2nnnc2SCc2nc(-c3cccc([N+](=O)[O-])c3)no2)c(C)c1`, the Stability entry in data set [1] was “Unstable”. The “growth inhibition (GI)” value in the data set on Plasmodium falciparum [2] was “Dose-dependent effect”. Further, the result in the data set on Plasmodium falciparum [3] was Active.
For `O=C(NNC(=O)C1c2ccccc2Oc2ccccc21)c1cccc(C(F)(F)F)c1` the same measures were “Unstable”, “Dose-dependent effect” and “Active”.
A word on the inhibition: it is the share of the control response that was lost under treatment. Regarding H-LRNLLNNDLIVKIEGEFKH-OH, the result in the data set with Plasmodium falciparum [7] was Active. The inhibition entry in data set [8] is “Active”.
Turning to `NS(=O)(=O)c1cccc(-c2ccc(C3Nc4ccccc4-c4nc5ccccc5n43)o2)c1` (centres undefined), the outcome with Plasmodium falciparum [3] was Active.
Consider H-LHRKNFLELGNENIDKL-OH, for which the inhibition result in data set [8] is “inactive”.
Take H-GEFKAAAASIYLNG-OH: the result in the data set on Heme [6] was Active.
In the case of `Cc1cc(=O)oc2cc(NS(=O)(=O)c3cccc4nonc34)ccc12`, the outcome with Plasmodium falciparum [3] was Active.
What is called Kd is the equilibrium constant for the complex coming apart. Broadly, the IC50 is the concentration needed to halve the response being measured. As for `FC(F)(F)c1cccc(N2CCN(C3=Cc4ccccc4CC3)CC2)c1`, in [1], the Stability entry is given as “Stable”. In addition, the Kd at Heme ligase turned out to be 2.96 µM. Also, the “growth inhibition (GI)” value with Plasmodium falciparum [2] was “Dose-dependent effect”. In the data set with Plasmodium falciparum [2] (3D7, 60 h), this compound gave an IC50 of 59.6 µM. In [9], the Ka turned out to be 3.37 ×10⁵ /M. Further, the inhibition in [10] came to 31%. Besides, in the data set on Plasmodium falciparum [3], the outcome was Active.
Turning to `C(=C1/c2ccccc2-c2c1ccc1ccccc21)/c1cc2c3c(cccc3c1)-c1ccccc1-2`, the outcome in the data set with Plasmodium falciparum [3] was Active.
For H-MKCHNGVVHIVD-OH, the Activity result in the data set with Heme [4] is “Dose-dependent effect”; in the data set with Heme [5], above 75%. Besides, the outcome with Heme [6] was Active.
Turning to `O=[N+]([O-])c1ccc(N/N=C2/C(=C/c3cccc4ccccc34)CCc3ccccc32)c([N+](=O)[O-])c1`, in data set [1], the Stability result is reported as “Unstable”. The “growth inhibition (GI)” value in the data set with Plasmodium falciparum [2] is “Dose-dependent effect”. Moreover, in the data set with Plasmodium falciparum [3], the result was Active.
